According to ChEMBL document CHEMBL1133463, “Novel mutual prodrug of retinoic and butyric acids with enhanced anticancer activity” (J Med Chem, 2000):
“And” between values parts separate entries of the source, which are not always exact repeats. Identical values can stand only once.

Assays:
[1] = test system: HL-60; experiment: Differentiation activity was determined by evaluation of NBT reduction activity of HL-60 cells, % of NBT positive cells determined; type: functional, Homo sapiens
Procedure, shortened: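 HL-60 grown 2 days with or without compound at 0.25 μM. Cultures then given 0.1% NBT, stimulated with 0.4 μM PMA and incubated 30 min at 37 °C. At least 200 cells scored microscopically. % NBT-positive cells taken as stained/total, minus the untreated-culture value. Three independent experiments.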

[2] = test system: 3LLD122; experiment: Concentration required to inhibit the colony formation of lung carcinoma (3LLD122) cell lines by 50%; type: functional, cell-based; details: Mus musculus
Procedure, shortened: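 Murine 3LLD122 (highly metastatic 3LL subclone) grown in RPMI with 10% FCS and 2 mM glutamine at 37 °C, 5% CO2. Compounds added to the upper layer of a semisolid agar bilayer. Aggregates of >20 cells scored as colonies after 7 days by inverted microscope. Drugs in DMSO at 1:1000 dilution (final DMSO ≤0.1%).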

[3] = test system: HL-60; experiment: In vitro for the differentiation induction activity determined in the human myeloid leukemic cell line HL-60; type: functional; details: read-out: ED50 (the source's name)
Procedure, shortened: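 HL-60 treated 4 days. NBT reduction measured with 0.1% NBT plus 0.4 μM PMA for 30 min at 37 °C, scoring ≥200 cells, with the untreated background subtracted. ED50 is the concentration giving half-maximal NBT reduction, obtained by linear regression and averaged over three independent experiments.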

[4] = test system: MIA PaCa-2; experiment: Concentration required to inhibit the colony formation of pancreatic human (PACA) cell lines by 50%; type: functional, cell-based
Procedure, shortened: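 PaCa2 single-cell suspensions plated at 400 cells per 60-mm dish. Drug exposure began 24 h after plating. Colonies formed over 7-12 days, then were MeOH-fixed, Giemsa-stained, counted and compared with untreated control. Triplicate assays. Drugs in DMSO, final ≤0.1%.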

IC50 [2] | EC50 [3] | IC50 [4] | SMILES | NBT positive cells [1]
– | – | – | CC1=C(/C=C/C(C)=C/C=C/C(C)=C/C(=O)OCOC(=O)C(C)C)C(C)(C)CCC1 | 48% and 54% and 49%
– | – | – | CC1=C(/C=C/C(C)=C/C=C/C(C)=C/C(=O)OCOC(=O)C(C)(C)C)C(C)(C)CCC1 | 13% and 21% and 17%
– | – | – | CCC(=O)OCOC(=O)/C=C(C)/C=C/C=C(C)/C=C/C1=C(C)CCCC1(C)C | 60% and 56% and 57%
4.5 µM | 31 nM | 4 µM | CCCC(=O)OCOC(=O)/C=C(C)/C=C/C=C(C)/C=C/C1=C(C)CCCC1(C)C | 72% and 74% and 78%
35 µM | – | 30 µM | CCCC(=O)OCOC(=O)C(C)(C)C [AN-9] | –
> 1000 µM | 285000 nM | 250 µM | CCCC(=O)O [BUTYRIC ACID] | –
33 µM | 1250 nM | 9.5 µM | CC1=C(/C=C/C(C)=C/C=C/C(C)=C/C(=O)O)C(C)(C)CCC1 [TRETINOIN] | 21% and 30% and 22%
